Source: PubChem (several laboratories)
RORa activator: activators of human nuclear receptor RORA; P35398; activation, % at 10 µM; 65,000 compounds, 1.5% hits; CHO-K1 Gal4-RORA LBD luciferase reporter, luminescence; percent increase over mock-subtracted basal signal;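 active means activation above the mean of all tested compounds plus 3 SD, cut at about 49% in these data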
Target sequence (P35398 whole entry, looked up, the tested form may be a part): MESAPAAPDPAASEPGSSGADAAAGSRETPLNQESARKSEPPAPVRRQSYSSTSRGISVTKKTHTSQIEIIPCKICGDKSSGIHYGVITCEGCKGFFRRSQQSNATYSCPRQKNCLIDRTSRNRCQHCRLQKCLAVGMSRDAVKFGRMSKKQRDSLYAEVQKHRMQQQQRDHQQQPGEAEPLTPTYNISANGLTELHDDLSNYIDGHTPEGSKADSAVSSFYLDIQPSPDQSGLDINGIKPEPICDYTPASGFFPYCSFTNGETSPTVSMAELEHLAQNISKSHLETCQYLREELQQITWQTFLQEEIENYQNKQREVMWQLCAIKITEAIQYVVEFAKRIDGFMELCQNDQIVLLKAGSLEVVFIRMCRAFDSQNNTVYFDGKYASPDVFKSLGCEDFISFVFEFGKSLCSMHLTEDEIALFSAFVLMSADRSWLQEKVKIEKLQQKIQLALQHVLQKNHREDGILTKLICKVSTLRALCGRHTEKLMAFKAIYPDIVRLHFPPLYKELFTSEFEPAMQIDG
SF1 activator: SF-1 (human) activation. Q13285. CHO-K1 Gal4-SF-1 LBD luciferase reporter; % increase over DMSO SF-1-specific signal. activation, % at 10 µM. 65,000 compounds, 1.9% hits;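 active means activation above the mean activation of all tested compounds plus 3 SD, cut at about 50% in these data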
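Test system: transient Gal4-SF-1 LBD reporter, CHO-K1; Amount: 4,000 CHO-K1 cells per well; Doses: 10 µM only; Timing: compound exposure 20 h at 37 °C; Signal: luciferase light emission; Read-out basis: percent activation relative to DMSO median and mock-transfected background; Control set: DMSO negative control and −SF1 background wells; Replicates: one test per compound.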
ERa SRC1 pot: ER-alpha (human) coactivator binding potentiation | TR-FRET ERalpha-LBD/SRC-Cy5 coactivator binding, 2 h; 100 = basal binding, no effect | coactivator binding (% of control), % at 25.6 µM | 86,000 compounds, 1.3% hits | AID 639; in the data active means activity above about 200%;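 further: binding measured in presence of low estradiol as agonist stimulus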
ERb coact inh: ER-beta (human) coactivator binding inhibition. Q92731. TR-FRET ER-beta LBD / SRC1-Cy5 peptide binding; receptor agonist-loaded with 1 µM estradiol. inhibition, % at 25.6 µM. 86,000 compounds, 1.3% hits;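 active means compounds whose percent inhibition of the receptor-coactivator binding signal exceeds about 50% in the single-dose screen, limit read from the data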
ERa coact inh: blocks coactivator binding to human estrogen receptor alpha; P03372; TR-FRET ER-alpha LBD / SRC-1 peptide, estradiol-bound; inhibition, % at 25.6 µM; 86,000 compounds, 1.7% hits; in the data active means inhibition above about 50%
BAP1 inh: human BAP1 deubiquitinase inhibition. Q92560. recombinant BAP1, Ub-AMC hydrolysis fluorescence kinetic; active compounds read low. calls only at 20 µM. 72,000 compounds, 0.48% hits. AID 436;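 active means activity remaining at or below 50% of control, provided the compound also passes the data quality filters; inactive means the rest, including low values that fail the filters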
Of the large screens only hits and unclear results are named; the others gave an inactive call; [ ] = dose if it differs, or a comment. Rows were chosen to be rich in hits. Some 5.1% of all compounds tested hit in one or more screens of this group.

Brc1cccc(-c2nnc(-c3ccccc3)o2)c1	SF1 activator 60
O=C(Cn1cnc2ccccc2c1=O)NCCC(=O)Nc1ccc2c(c1)OCCO2	none
Nc1ccc(N2CCN(C(=O)c3ccco3)CC2)cc1	ERb coact inh 55[fluorescence artefact?], ERa coact inh 85[fluorescence artefact?] (no result: RORa activator, SF1 activator, BAP1 inh)
Cc1csc2nc(CSc3nncn3-c3ccccc3)c(Br)n12	none
CC1(C)CC(=O)C(C=Nc2ccccc2)=C(O)C1	SF1 activator 64
Cc1ccc(C2=N/C(=C/N3CCOCC3)C(=O)O2)cc1	SF1 activator 54.8
c1cncc(-c2nc(NCc3ccco3)c3ccccc3n2)c1	none
CCCCCCOc1ccc(NC(=O)c2cccs2)cc1	none (no result: RORa activator, SF1 activator, ERa SRC1 pot, ERb coact inh, ERa coact inh)
COC(=O)c1ccc(COc2ccc3c(=O)c(-c4ccc(C(=O)OC)o4)c(C)oc3c2)o1	none (no result: RORa activator, SF1 activator, ERa SRC1 pot, ERb coact inh, ERa coact inh)
Cn1c(CSc2nc3ccccc3s2)nc2ccccc21	SF1 activator 71, ERa SRC1 pot 282[fluorescence artefact?]
CCOCCOC(=O)C1=C(C)NC2=C(C(=O)CC(C)(C)C2)C1c1ccc(C)cc1 (configuration not stated)	none (no result: RORa activator, SF1 activator, ERa SRC1 pot, ERb coact inh, ERa coact inh)
c1ccc2c(c1)oc1c(NCCN3CCOCC3)ncnc12	none
Cc1ccc(C2CC(C(F)(F)F)n3nc(C(=O)N4CCN(c5ccccc5)CC4)c(Cl)c3N2)cc1 (configuration not stated)	none (no result: RORa activator, SF1 activator, ERa SRC1 pot, ERb coact inh, ERa coact inh)
CSc1ccc(CN2CCN(Cc3cccc([N+](=O)[O-])c3)CC2)cc1	none (no result: RORa activator, SF1 activator, ERa SRC1 pot, ERb coact inh, ERa coact inh)
CCCCCOc1ccc(CN2CCOCC2)cc1Cl	SF1 activator 61.3
Cn1nnnc1SCC(=O)Nc1nc(-c2ccccc2)c(-c2ccccc2)o1	ERa SRC1 pot 391
Brc1ccc(-c2nc(-c3ccncc3)no2)o1	SF1 activator 50
CSc1nc(NCc2ccco2)c2ccccc2n1	ERa coact inh 54 (no result: RORa activator, SF1 activator, BAP1 inh)
O=C(c1cc2ccccc2oc1=O)N(Cc1cccs1)Cc1cccs1	none (no result: RORa activator, SF1 activator, BAP1 inh)
COc1ccccc1-c1nc2s/c(=C\c3cccs3)c(=O)n2n1	ERa coact inh 67[fluorescence artefact?]
COc1ccccc1S(=O)(=O)Cc1ccc(C(=O)N2CCCC2)o1	ERa SRC1 pot 208
CCOC(=O)c1cc2c(=O)n3ccccc3nc2n(Cc2ccco2)c1=NC(=O)c1cccnc1	none (no result: BAP1 inh)
CC1=C(C(=O)Nc2cccc(C)c2C)C(c2ccc(C)cc2)NC(=S)N1 (configuration not stated)	none (no result: RORa activator, SF1 activator, ERa SRC1 pot, ERb coact inh, ERa coact inh)
Cc1ccccc1-n1c(C)nnc1SCc1nc2ccccc2s1	RORa activator 58, SF1 activator 55
COc1ccc(Oc2nc3c(c(=O)n(C)c(=O)n3C)n2Cc2ccccc2)cc1	ERa SRC1 pot 208.4[fluorescence artefact?] (no result: RORa activator, SF1 activator, BAP1 inh)
O=C1c2ccc([N+](=O)[O-])cc2C(=O)N1CC1CCCO1 (configuration not stated)	none (no result: RORa activator, SF1 activator, ERa SRC1 pot, ERb coact inh, ERa coact inh)
COc1ccc(N2CCn3c2nc2c3c(=O)n(CCCc3ccccc3)c(=O)n2C)cc1	ERa coact inh 87.3[fluorescence artefact?] (not shown: BAP1 inh)
O=C(CC(=O)c1ccccc1)Nc1ccc2c(c1)OCCO2	SF1 activator 61
O=C(CCn1c(=O)sc2ccccc21)Nc1nccs1	RORa activator 53
O=c1oc2ccc(Br)cc2cc1-c1nnc(-c2ccncc2)o1	none (no result: RORa activator, SF1 activator, ERa SRC1 pot, ERb coact inh, ERa coact inh)
CCCn1c(NCc2ccco2)nc2c1c(=O)n(C)c(=O)n2C	ERb coact inh 52.9[fluorescence artefact?], ERa coact inh 63.7[fluorescence artefact?] (no result: RORa activator, SF1 activator, BAP1 inh)
N#Cc1nc(-c2ccc(OCc3ccc(Cl)cc3)cc2)oc1NCc1cccnc1	ERa coact inh 51 (not shown: BAP1 inh)
O=C(NC1CCCCC1)c1noc2c1CCCCC2	ERb coact inh 61[fluorescence artefact?], ERa coact inh 50[fluorescence artefact?]
NC(=O)c1sc2nc3c(c(-c4ccc(Cl)cc4)c2c1N)CCCC3	ERa SRC1 pot 252[fluorescence artefact?] (no result: RORa activator, SF1 activator, BAP1 inh)
CCCn1c(=O)c2ccccc2n2c(SCC(=O)Nc3cc(C)on3)nnc12	ERb coact inh 100[fluorescence artefact?]
CCCCN1C(=O)/C(=C2\SC(N3CCCCC3)=NC2=O)c2ccccc21	RORa activator 59.7
CCN(CCCNC(=O)c1cn(CC)c2ccc(S(=O)(=O)N(C)C)cc2c1=O)c1cccc(C)c1	RORa activator 62
Cc1oc2c(C)c(O)ccc2c(=O)c1-c1cnn(-c2ccccc2)c1	ERb coact inh 60.1[fluorescence artefact?], ERa coact inh 70.1[fluorescence artefact?] (no result: RORa activator, SF1 activator, BAP1 inh)
CSc1nnc(-c2sc3cc(C(F)(F)F)cnc3c2-c2ccccn2)n1C	ERa SRC1 pot 347.2[fluorescence artefact?] (no result: RORa activator, SF1 activator, BAP1 inh)
Cc1ccccc1-c1nnc(-c2ccc(Br)cc2)o1	SF1 activator 77
CCCn1c(SCC(=O)NC(=O)NCc2ccco2)n[nH]c1=O	ERb coact inh 63.3[fluorescence artefact?], ERa coact inh 73.9[fluorescence artefact?]
Cc1cc(C)nc(NC2=NCCN2C(=O)Nc2ccc(Cl)c(Cl)c2)n1	ERa SRC1 pot 970 (not shown: BAP1 inh)
Cc1ccc(C(=O)CSc2nnc(-c3ccco3)n2Cc2ccccc2)cc1	none
CCOC(=O)c1cc2c(=O)n3cccc(C)c3nc2n(Cc2ccco2)c1=NC(=O)c1cccnc1	ERb coact inh 58.2[fluorescence artefact?], ERa coact inh 55.2[fluorescence artefact?]
COc1ccc(Cl)c(Cn2c(NCc3ccco3)nc3c2c(=O)n(C)c(=O)n3C)c1	ERb coact inh 53.5[fluorescence artefact?], ERa coact inh 80.8[fluorescence artefact?]
COc1ccccc1C=Nc1ccccc1Sc1c(C)n[nH]c1C	none (no result: RORa activator, SF1 activator, ERa SRC1 pot, ERb coact inh, ERa coact inh)
C=CCOC(=O)c1[nH]c2c(c1C)C(=O)CC(c1ccco1)C2 (configuration not stated)	none
Cc1c(C(=O)OCC2CCCO2)[nH]c2c1C(=O)CC(c1ccco1)C2 (configuration not stated)	RORa activator 56.2, ERb coact inh 50.4[fluorescence artefact?], ERa coact inh 53.6
COc1ccc(N2CCn3c2nc2c3c(=O)n(CCCc3ccccc3)c(=O)n2C)c(OC)c1	none
Cn1nnnc1SCC(=O)Nc1ccccn1	none (no result: RORa activator, SF1 activator, BAP1 inh)
c1ccc2c(c1)oc1c(Nc3ccc(CN4CCOCC4)cc3)ncnc12	SF1 activator 54
C=CCn1c(SCC(=O)NC(=O)NCc2ccco2)nc2sc(CC)cc2c1=O	ERb coact inh 64.8, ERa coact inh 73.5
C/C=C/COC(=O)c1[nH]c2c(c1C)C(=O)CC(c1ccco1)C2 (configuration not stated)	ERb coact inh 54.7, ERa coact inh 58.8
CCOC(=O)C(CC)Sc1nc2c(c(=O)[nH]c(=O)n2C)n1C(C)C (configuration not stated)	none (no result: RORa activator, SF1 activator, ERa SRC1 pot, ERb coact inh, ERa coact inh)
CCC(=O)Nc1cc(NC(=O)CSc2ncc(-c3ccc(F)cc3)n2Cc2ccco2)ccc1C	RORa activator 55, SF1 activator 69 (not shown: BAP1 inh)
COC(=O)c1ccccc1NC(=O)c1cnn2c(C(F)(F)F)cc(-c3ccccc3)nc12	none (no result: RORa activator, SF1 activator, ERa SRC1 pot, ERb coact inh, ERa coact inh)
c1ccc(Cc2nnc3sc(-c4ccc5c(c4)OCCO5)nn23)cc1	SF1 activator 55
O=c1oc2ccccc2cc1-c1nnc(-c2cccc(Br)c2)o1	SF1 activator 53, ERa coact inh 76[fluorescence artefact?] (not shown: BAP1 inh)
COc1cc(NC(=O)CCNC(=O)Cn2cnc3ccccc3c2=O)cc(OC)c1OC	ERa coact inh 83[fluorescence artefact?] (no result: RORa activator, SF1 activator, BAP1 inh)
O=C(CC1Nc2ccccc2NC1=O)c1ccccc1 (configuration not stated)	RORa activator 56
COc1ccc(OC)c(NC(=O)COc2ccc(Cl)cc2)c1	none (no result: RORa activator, SF1 activator, ERa SRC1 pot, ERb coact inh, ERa coact inh)
O=C(Nc1cc2nn(-c3ccccc3)nc2cc1Cl)c1ccco1	SF1 activator 73, ERa coact inh 62[fluorescence artefact?] (not shown: BAP1 inh)
CCOc1ccc(OCCSc2nnnn2-c2ccccc2)cc1	none (no result: RORa activator, SF1 activator, BAP1 inh)
O=[N+]([O-])c1cc(Cl)ccc1NCCCNS(=O)(=O)c1ccc(Cl)cc1	none (no result: RORa activator, SF1 activator, ERa SRC1 pot, ERb coact inh, ERa coact inh)
COc1ccccc1NC(=O)NC(N)=O	ERb coact inh 74.2
O=c1cc(N2CCN(c3ccccc3)CC2)[nH]c(=O)n1-c1ccccc1Cl	none
COc1ccc(C2CC(C(F)(F)F)n3nc(C(=O)N4CCC(C)CC4)c(Cl)c3N2)cc1OC (configuration not stated)	none (no result: RORa activator, SF1 activator, ERa SRC1 pot, ERb coact inh, ERa coact inh)
CCCCNC(=O)c1nnn(-c2ccccc2)c1N	SF1 activator 67
CCc1ccc(C2NC(=O)NC(C)=C2C(=O)OCCOc2ccccc2)cc1 (configuration not stated)	none (no result: RORa activator, SF1 activator, ERa SRC1 pot, ERb coact inh, ERa coact inh)
O=C(c1cc2ccccc2oc1=O)N(Cc1ccco1)Cc1cccs1	ERa SRC1 pot 537
CC(C)(C)c1ccc(-c2nc(C#N)c(NCc3ccncc3)o2)cc1	RORa activator 60, SF1 activator 83
